Reference: ChEMBL document CHEMBL1154480, “Synthesis and evaluation of 4-amino-3,4-dihydro-2H-naphthalen-1-one derivatives as mast cell stabilising and anti-inflammatory compounds” (Eur J Med Chem, 2008)
Values belong to the molecule of their own block, whether it stands above or below them. The source made the active and inactive calls. The calls are words filed in the database; no cut-off is given here.

Key:
Mus musculus = test: Antiinflammatory activity in Laca mouse assessed as inhibition of arachidonic acid-induced ear oedema at 300 ug/ear; type: functional
How it was run: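 Male Laca mice (25-30 g), groups of five, sedated with sodium pentobarbitone 60 mg kg-1 i.p. Compound or indomethacin at 300 µg ear-1 and arachidonic acid at 1 mg ear-1, all in acetone. 5 mm punch biopsies taken from both ears and weighed; left-ear weight subtracted from right. Inhibition calculated against the AA-only group. Student's t-test; at least 5 animals.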

Mast cell [1] = test: Inhibition of compound-48/80 induced degranulation in Wistar rat peritoneal mast cells assessed as histamine release at 20 uM by spectrophotometry; type: functional
How it was run: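 Peritoneal cells recovered by lavage with 15 ml HEPES buffer at 37 °C from a female Wistar rat (250-300 g). Cells washed by centrifugation, >90% viable, about 1.4% mast cells. Stopped with iced buffer; released histamine measured by o-phthalaldehyde spectrophotometry. Mean of at least five experiments, SE given.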

Mast cell [2] = test: Inhibition of compound-48/80 induced degranulation in Wistar rat peritoneal mast cells assessed as histamine release by spectrophotometry; type: functional, cell-based
How it was run: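 Female Wistar rat (250-300 g) peritoneal lavage cells in HEPES buffer, unpurified, preincubated with compound across a dose range. Stopped with iced buffer; histamine release measured spectrophotometrically as o-phthalaldehyde complex. IC50 derived from dose-response curve fitting.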

Mast cell [3] = test: Inhibition of concanavalin A-induced degranulation in Wistar rat peritoneal mast cells assessed as histamine release by spectrophotometry
Mast cell [4] = test: Inhibition of compound-48/80 induced degranulation in Wistar rat peritoneal mast cells assessed as histamine release at 20 uM by spectrophotometry
Mast cell [5] = test: Inhibition of compound-48/80 induced degranulation in Wistar rat peritoneal mast cells assessed as histamine release by spectrophotometry
Mast cell [6] = test: Inhibition of A23187-induced degranulation in Wistar rat peritoneal mast cells assessed as histamine release by spectrophotometry

Structure (SMILES): O=C1CCC(N(C(=O)Cc2ccccc2)C2CCCC2)c2ccccc21 (centres undefined)
inhibition (INH) (Mus musculus): 53%

Structure (SMILES): CC(=O)N(C1CCCC1)C1CCC(=O)c2ccccc21 (centres undefined)
inhibition (INH) (Mus musculus): 2%

Structure (SMILES): CC(=O)c1ccccc1CN(C)Cc1ccccc1
Activity (Mast cell [1]): inactive | Activity (Mast cell [2]): inactive

Structure (SMILES): CN(Cc1ccccc1)C1CCC(=O)c2ccccc21 (centres undefined)
Activity (Mast cell [1]): inactive | Activity (Mast cell [2]): inactive

IC50 (Mast cell [3]): 7200 nM | IC50 (Mast cell [5]): 2400 nM | IC50 (Mast cell [6]): 280 nM
Structure (SMILES): O=C1CCC(N(Cc2ccccc2)C2CCCC2)c2ccccc21 (centres undefined)
inhibition at 20 µM (Mast cell [4]): 99%

Structure (SMILES): COc1cc(CN(C2CCCC2)C2CCC(=O)c3ccccc32)cc(OC)c1OC (centres undefined)
Activity (Mast cell [1]): inactive

Structure (SMILES): O=C(O)c1cc(=O)c2c(OCC(O)COc3cccc4oc(C(=O)O)cc(=O)c34)cccc2o1 [CROMOLYN SODIUM]
inhibition at 20 µM (Mast cell [4]): 10%

Structure (SMILES): CCC(=O)NC1CCC(=O)c2ccccc21 (centres undefined)
inhibition (INH) (Mus musculus): 11%

Structure (SMILES): C=CCN(C1CCCC1)C1CCC(=O)c2ccccc21 (centres undefined)
Activity (Mast cell [1]): inactive

Structure (SMILES): N#Cc1ccc(CN(C2CCCC2)C2CCC(=O)c3ccccc32)cc1 (centres undefined)
inhibition at 20 µM (Mast cell [4]): 67%

Structure (SMILES): COc1ccc2c(c1)c(CC(=O)O)c(C)n2C(=O)c1ccc(Cl)cc1 [INDOMETHACIN]
inhibition (INH) (Mus musculus): 74%

Structure (SMILES): O=C1CCC(N(Cc2ccc([N+](=O)[O-])cc2)C2CCCC2)c2ccccc21 (centres undefined)
inhibition at 20 µM (Mast cell [4]): 65%

Structure (SMILES): O=C1CCC(N(Cc2ccc3ccccc3c2)C2CCCC2)c2ccccc21 (centres undefined)
inhibition at 20 µM (Mast cell [4]): 77%

Structure (SMILES): CN(C1CCCC1)C1CCC(=O)c2ccccc21 (centres undefined)
inhibition at 20 µM (Mast cell [4]): 43%
